In ChEMBL document CHEMBL1151941, “Inhibition of influenza virus infections by sialylgalactose-binding peptides selected from a phage library” (J Med Chem, 2009):
Active and inactive are the calls of the source. The rule behind the calls is not given here. Where a SMILES comes first, the peptide text is derived from it. The star is where a group is joined. Stearoyl = CCCCCCCCCCCCCCCCCC(=O)*

Key:
[1] = Binding affinity to ganglioside GM3 by quartz crystal microbalance method
[2] = Binding affinity to ganglioside GalCer by quartz crystal microbalance method
[3] = Binding affinity to ganglioside 6'GM3 by quartz crystal microbalance method
[4] = Binding affinity to ganglioside GlcCer by quartz crystal microbalance method
[5] = Critical micellar concentration of the compound; type: physicochemical
Procedure, shortened: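 N-stearoyl peptide amide was suspended in PBS containing 1 μM N-phenyl-1-naphthylamine and diluted to 1 nM-0.1 mM. Fluorescence (ex 350, em 450 nm) was read at 25 °C. The cmc is taken at the intersection of two straight lines in the intensity-versus-concentration plot.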

H3N2 subtype = assay: Antiviral activity against Influenza A virus (A/Aichi/2/1968(H3N2)) infected in MDCK cells after 30 mins by crystal violet-based plaque assay; type: functional, organism-based; details: 0.5 h
Procedure, shortened: (§1)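 MDCK cells in 6-well plates were exposed for 30 min at 37 °C, 5% CO2, to 0.2 mL virus (50-200 pfu) with C18-peptide from PBS stock (2 or 10 mM). After a PBS wash, cells were overlaid with 0.6% agarose/MEM (DEAE-dextran, HEPES, acetyltrypsin, BSA) for 2 days. Living cells were stained and plaques counted. IC50 is the concentration giving 50% inhibition.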

Influenza A virus = assay: Antiviral activity against Influenza A virus (A/Puerto Rico/8/34(H1N1)) infected in MDCK cells after 30 mins by crystal violet-based plaque assay; type: functional, organism-based; details: A/Puerto Rico/8/1934(H1N1), 0.5 h; procedure, shortened: as §1
[6] = Binding affinity to ganglioside GM3 at 10 uM
[7] = Ratio of Kd for ganglioside GM3 to Kd for ganglioside GlcCer
B16 [8] = assay: Inhibition of binding affinity to ganglioside GM3 in mouse B16 cells at 10 nM by flow cytometry in presence of Glc; type: cell-based
Procedure, shortened: (§2)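 B16 cells (2×10^5) were incubated 1 h on ice with phage (10 nM) with or without 1 mM Neu5Ac, Glc or GlcU. They were washed in 1% BSA/PBS, labelled with anti-fd antibody and FITC-conjugated antibody, and analysed by flow cytometry.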

[9] = Ratio of Kd for ganglioside GM3 to Kd for ganglioside GalCer
[10] = Ratio of Kd for ganglioside GM3 to Kd for ganglioside 6'GM3
B16 [11] = assay: Inhibition of binding affinity to ganglioside GM3 in mouse B16 cells at 10 nM by flow cytometry in presence of GlcU; type: cell-based; procedure, shortened: as §2
[12] = Binding affinity to ganglioside GM3 by ELISA relative to wild type fd phage clone
Procedure, shortened: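 GM3 monolayer was transferred from TBS (20 °C, 30 mN m-1) onto a BSA-blocked plastic plate. Phage clones (0.05-5 nM in TBS) were incubated 30 min at 4 °C. Detection used anti-fd antibody, then peroxidase anti-rabbit IgG (each 1 h, 4 °C), with o-phenylenediamine. ΔA was read at 492 nm in triplicate and expressed relative to wild-type fd phage.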

B16 [13] = assay: Inhibition of binding affinity to ganglioside GM3 in mouse B16 cells at 10 nM by flow cytometry in presence of 1 mM Neu5Ac; type: cell-based; procedure, shortened: as §2
B16 [14] = assay: Inhibition of binding affinity to ganglioside GM3 in mouse B16 cells pretreated with neuraminidase at pH 7.4 at 10 nM by flow cytometry; type: cell-based
Procedure, shortened: (§3)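 Sialic acid was removed from B16 cells (2×10^5) with 0.05 units Arthrobacter ureafaciens neuraminidase for 90 min at 37 °C, pH 6.5 or 7.4. After three washes, cells took 10 nM phage and were labelled with anti-fd antibody and FITC-conjugated antibody for flow cytometry.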

[15] = Selectivity ratio of Kd for ganglioside GalCer to Kd for ganglioside GM3
B16 [16] = assay: Binding affinity to ganglioside GM3 in mouse B16 cells at 1 to 10 nM by flow cytometry; type: cell-based
Procedure, shortened: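 B16 monolayer cells (2×10^5) were given serially diluted phage (0.5-10 nM) in 1% BSA/PBS for 1 h on ice. After washes, they were labelled with anti-fd antibody and then FITC anti-rabbit IgG (each 0.5 h on ice) and analysed by flow cytometry.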

B16 [17] = assay: Inhibition of binding affinity to ganglioside GM3 in mouse B16 cells pretreated with neuraminidase at pH 6.5 at 10 nM by flow cytometry; type: cell-based; procedure, shortened: as §3

Compound: CC(C)C[C@H](NC(=O)[C@H](CO)NC(=O)[C@H](CC(=O)O)NC(=O)[C@H](Cc1ccccc1)NC(=O)[C@H](C)NC(=O)[C@H](C)NC(=O)[C@H](CCCN)NC(=O)[C@H](C)NC(=O)[C@@H]1CCCN1C(=O)[C@H](CC(=O)O)NC(=O)[C@H](CC(=O)O)NC(=O)CNC(=O)[C@H](CCC(=O)O)NC(=O)[C@H](C)N)C(=O)N[C@@H](CCC(N)=O)C(=O)O
- Kd [1]: Not Active
- Kd [2]: Not Active
- Kd [3]: Not Active
- Kd [4]: Not Active

Compound: CCCCCCCCCCCCCCCCCC(=O)N[C@@H](C)C(=O)N[C@@H](CCC(=O)O)C(=O)N[C@H](C(=O)N[C@H](C(=O)N[C@@H](CCC(=O)O)C(=O)N[C@@H](CO)C(=O)N[C@@H](CS)C(=O)N[C@@H](CC(C)C)C(=O)N[C@@H](C)C(=O)N[C@@H](CCCCN)C(=O)N1CCC[C@H]1C(=O)N[C@@H](Cc1cnc[nH]1)C(=O)N[C@H](C(=O)N[C@@H](CCC(=O)O)C(=O)N[C@@H](CC(N)=O)C(N)=O)[C@H](C)O)C(C)C)[C@@H](C)O
- CMC [5]: 0.8 µM
- IC50 (H3N2 subtype): > 100 µM
- IC50 (Influenza A virus): 66 µM

Compound: CCCCCCCCCCCCCCCCCC(=O)N[C@@H](C)C(=O)N[C@H](C(=O)N[C@@H](C)C(=O)N[C@@H](CO)C(=O)N[C@H](C(=O)N1CCC[C@H]1C(=O)N[C@@H](CCCNC(=N)N)C(=O)N[C@@H](C)C(=O)N[C@@H](CCCNC(=N)N)C(=O)NCC(=O)N[C@@H](CCCCN)C(=O)N[C@@H](Cc1ccc(O)cc1)C(=O)N[C@@H](Cc1c[nH]c2ccccc12)C(=O)N[C@@H](Cc1c[nH]c2ccccc12)C(=O)NCC(N)=O)C(C)C)C(C)C (Stearoyl-AVASVPRARGKYWWG-NH2)
- CMC [5]: 0.8 µM
- IC50 (H3N2 subtype): 17 µM
- IC50 (Influenza A virus): 44 µM

Compound: CCCCCCCCCCCCCCCCCC(=O)N[C@@H](CC(=O)O)C(=O)N[C@@H](Cc1ccccc1)C(=O)N[C@@H](CCCNC(=N)N)C(=O)N[C@@H](CCCNC(=N)N)C(=O)N[C@@H](CC(C)C)C(=O)N1CCC[C@H]1C(=O)NCC(=O)N[C@@H](C)C(=O)N[C@@H](Cc1ccccc1)C(=O)N[C@@H](Cc1c[nH]c2ccccc12)C(=O)N[C@@H](CCC(N)=O)C(=O)N[C@@H](CC(C)C)C(=O)N[C@@H](CCCNC(=N)N)C(=O)N[C@@H](CCC(N)=O)C(=O)N1CCC[C@H]1C(N)=O (Stearoyl-DFRRLPGAFWQLRQP-NH2)
- CMC [5]: 0.8 µM
- IC50 (H3N2 subtype): 19 µM
- IC50 (Influenza A virus): 52 µM

Compound: CCCCCCCCCCCCCCCCCC(=O)NCC(=O)N[C@@H](C)C(=O)N[C@@H](Cc1c[nH]c2ccccc12)C(=O)N[C@@H](Cc1ccc(O)cc1)C(=O)N[C@@H](CCCCN)C(=O)NCC(=O)N[C@@H](CCCNC(=N)N)C(=O)N[C@@H](C)C(=O)N[C@@H](CCCNC(=N)N)C(=O)N1CCC[C@H]1C(=O)N[C@H](C(=O)N[C@@H](CO)C(=O)N[C@@H](C)C(=O)N[C@H](C(=O)N[C@@H](C)C(N)=O)C(C)C)C(C)C (Stearoyl-GAWYKGRARPVSAVA-NH2)
- CMC [5]: 0.8 µM
- IC50 (Influenza A virus): 53 µM

Compound: CCCCCCCCCCCCCCCCCC(=O)NCC(=O)N[C@@H](Cc1c[nH]c2ccccc12)C(=O)N[C@@H](Cc1c[nH]c2ccccc12)C(=O)N[C@@H](Cc1ccc(O)cc1)C(=O)N[C@@H](CCCCN)C(=O)NCC(=O)N[C@@H](CCCNC(=N)N)C(=O)N[C@@H](C)C(=O)N[C@@H](CCCNC(=N)N)C(=O)N[C@@H](C)C(=O)N[C@H](C(=O)N[C@@H](CO)C(=O)N[C@@H](C)C(=O)N[C@H](C(=O)N[C@@H](C)C(N)=O)C(C)C)C(C)C (Stearoyl-GWWYKGRARAVSAVA-NH2)
- CMC [5]: 0.8 µM
- IC50 (Influenza A virus): 89 µM

Compound: CCCCCCCCCCCCCCCCCC(=O)NCC(=O)N[C@@H](Cc1c[nH]c2ccccc12)C(=O)N[C@@H](Cc1c[nH]c2ccccc12)C(=O)N[C@@H](Cc1ccc(O)cc1)C(=O)N[C@@H](CCCCN)C(=O)NCC(=O)N[C@@H](CCCNC(=N)N)C(=O)N[C@@H](C)C(=O)N[C@@H](CCCNC(=N)N)C(=O)N1CCC[C@H]1C(=O)N[C@H](C(=O)N[C@@H](CO)C(=O)N[C@@H](C)C(=O)N[C@H](C(=O)N[C@@H](C)C(N)=O)C(C)C)C(C)C (Stearoyl-GWWYKGRARPVSAVA-NH2)
- CMC [5]: 0.8 µM
- IC50 (H3N2 subtype): > 10 µM
- IC50 (Influenza A virus): 3.2 µM

Compound: CCCCCCCCCCCCCCCCCC(=O)N[C@@H](CCCNC(=N)N)C(=O)N[C@@H](C)C(=O)N[C@H](C(=O)N[C@@H](Cc1c[nH]c2ccccc12)C(=O)N[C@@H](CCCNC(=N)N)C(=O)N[C@@H](Cc1cnc[nH]1)C(=O)N[C@@H](CO)C(=O)N[C@H](C(=O)N[C@@H](C)C(=O)N[C@H](C(=O)N1CCC[C@H]1C(=O)N[C@@H](CO)C(=O)N[C@@H](Cc1cnc[nH]1)C(=O)N[C@@H](CO)C(=O)N[C@H](C(N)=O)C(C)C)[C@@H](C)O)C(C)C)C(C)C (Stearoyl-RAVWRHSVATPSHSV-NH2)
- CMC [5]: 0.8 µM
- IC50 (H3N2 subtype): 68 µM
- IC50 (Influenza A virus): 6.5 µM

Compound: H-DFRRLPGAFWQLRQP-OH
- Activity [6]: 119 ng/cm2

Compound: H-GWWYKGRARPVSAVA-NH2
- IC50 (Influenza A virus): > 500 µM

Compound: H-GWWYKGRARPVSAVA-OH
- Ratio [7]: < 0.02
- inhibition (B16 [8]): inactive
- Activity [6]: 39 ng/cm2
- Kd ([1]; read-out: Kd): 1.5 µM
- Kd ([2]; read-out: Kd): 9.8 µM
- Ratio [9]: 0.15
- Ratio [10]: 1
- inhibition (B16 [11]): 46%
- fold change (FC) [12]: 2.1
- inhibition (B16 [13]): 61%
- inhibition (B16 [14]): inactive
- Ratio [15]: 6.5
- Kd ([3]; read-out: Kd): 1.5 µM
- Kd ([4]; read-out: Kd): > 70 µM
- Activity (B16 [16]): Active
- inhibition (B16 [17]): Active

Compound: H-GWYSSRHYVRSLNGL-OH
- fold change (FC) [12]: 1.4

Compound: H-LSWPLHAGRGFRWVS-OH
- fold change (FC) [12]: 0.9

Compound: H-LWRPVLFHSAVRALG-OH
- fold change (FC) [12]: 1.7

Compound: H-QQLVYNWWAVSSARR-OH
- fold change (FC) [12]: 1.1

Compound: H-RAVWRHSVATPSHSV-NH2
- IC50 (Influenza A virus): > 500 µM

Compound: H-RAVWRHSVATPSHSV-OH
- Ratio [7]: < 0.006
- Kd ([1]; read-out: Kd): 0.41 µM
- Kd ([2]; read-out: Kd): > 70 µM
- Ratio [9]: < 0.006
- Ratio [10]: 0.2
- fold change (FC) [12]: 1.5
- Kd ([3]; read-out: Kd): 2 µM
- Kd ([4]; read-out: Kd): > 70 µM

Compound: H-WRGVYFGDRWLGSQP-OH
- fold change (FC) [12]: 1.6
